Source: PubChem BioAssay
mABHD4 FP – inhibits mouse alpha/beta hydrolase domain 4 | Q8VD66 | purified mABHD4, FP-Rh probe fluorescence polarization | inhibition, % at 8.92 µM | 370,000 tested, 0.54% active | AID 720543;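 active = inhibition exceeding the mean over every tested compound plus 3 SD, cut at about 30% in these data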;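 note: 0% = plate median of compound wells and 100% = S159A mutant with DMSO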
Target sequence (Q8VD66 whole entry, looked up, the tested form may be a part): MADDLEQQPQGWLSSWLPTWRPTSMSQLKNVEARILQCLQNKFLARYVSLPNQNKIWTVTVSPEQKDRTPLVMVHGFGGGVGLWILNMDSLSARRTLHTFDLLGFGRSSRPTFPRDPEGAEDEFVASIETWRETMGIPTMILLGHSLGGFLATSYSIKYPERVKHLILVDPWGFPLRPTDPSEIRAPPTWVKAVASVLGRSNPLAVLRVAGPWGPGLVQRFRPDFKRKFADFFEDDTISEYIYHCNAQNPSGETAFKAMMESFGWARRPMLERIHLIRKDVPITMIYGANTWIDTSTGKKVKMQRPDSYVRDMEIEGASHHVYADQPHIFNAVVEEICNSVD
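system = mouse ABHD4 enzyme, wild type | medium = HEPES pH 7.0, NaCl, Pluronic buffer | also added = FP-Rh probe | incubation = Enzyme–compound pre-incubation 45 min, then probe 60 min, both 25 °C | technique = fluorescence polarization, excitation 525 nm, emission 598 nm, BODIPY TMR filters | controls = S159A mutant high control, sample median low control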
SIAE primary – blocks human sialic acid acetylesterase | SIAE FP-Rh probe binding, fluorescence polarization | inhibition, % at 9.66 µM | 370,000 tested, 0.69% active;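 active = inhibition above a cutoff: mean of compounds within the control limits plus 3 SD of those, cut at about 17% in these data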;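 note: 0% = plate median of compound wells and 100% = probe without SIAE protein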
TCR CD3 inh – blocks the human TCR-CD3 interaction; TAMRA-labeled TCR probe fluorescence, biochemical; inhibition, % at 9.4 µM; 360,000 tested, 0.37% active;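 note: recombinant mutant TCR 2C K166C tagged with TAMRA read by polarization; 0% = receptor in buffer alone and 100% = receptor with positive control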
PRMT1 inh – PRMT1 (human) inhibition, primary screen; inhibition, % at 2.79 µM; 370,000 tested, 1.3% active; recombinant PRMT1, activity-based probe fluorescence polarization; Q99873; AID 652257;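 active = inhibition above about 21% made by adding two undisclosed values, limit read from the data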
Target sequence (Q99873 whole entry, looked up): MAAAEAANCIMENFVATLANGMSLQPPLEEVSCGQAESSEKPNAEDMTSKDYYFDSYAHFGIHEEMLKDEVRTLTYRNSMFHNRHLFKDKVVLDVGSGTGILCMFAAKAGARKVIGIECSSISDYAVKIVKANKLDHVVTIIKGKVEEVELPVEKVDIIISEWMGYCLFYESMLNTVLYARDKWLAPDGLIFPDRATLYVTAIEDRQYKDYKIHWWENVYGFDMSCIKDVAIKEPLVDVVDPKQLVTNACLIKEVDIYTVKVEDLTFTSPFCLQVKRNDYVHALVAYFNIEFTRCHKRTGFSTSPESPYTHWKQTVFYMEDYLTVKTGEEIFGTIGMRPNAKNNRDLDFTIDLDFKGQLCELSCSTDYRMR
HTRA1 inh – blocks human HTRA1 serine peptidase; 340,000 tested, 0.5% active; recombinant HTRA1, FP-rhodamine activity-based probe, fluorescence polarization; inhibition, % at 5.96 µM; Q92743; AID 504803; in the data active = inhibition above about 36%;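 note: 0% = enzyme with DMSO and 100% = wells lacking enzyme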
HTRA1 inh conf – confirmation of human HTRA1 inhibitors | shares compounds with HTRA1 inh | recombinant HTRA1, FP-rhodamine activity-based probe, fluorescence polarization | inhibition, % at 5.96 µM | 1,600 tested, 66% active | AID 540248;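 active = mean inhibition over three repeats above a set limit taken from the earlier primary screen, cut at about 37% in these data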;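 note: 0% = HTRA1 with DMSO and 100% = wells lacking HTRA1; inhibitors block probe binding so polarization drops and inhibition rises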
BSA TAMRA ctr – counter-screen for TCR-CD3 interaction inhibitors: BSA probe; shares compounds with TCR CD3 inh; TAMRA-labeled BSA probe fluorescence counterscreen; inhibition, % at 9.4 µM; 1,200 tested, 10% active; in the data active = inhibition above about 23%;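 note: 0% = buffer low control and 100% = reference high control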
TCR-CD3 conf – confirmation of human TCR-CD3 interaction inhibitors; shares compounds with TCR CD3 inh; 1,200 tested, 48% active; TAMRA-labeled TCR probe fluorescence binding assay; inhibition, % at 9.4 µM
PRMT1 inh conf – confirmation of human PRMT1 inhibitors | shares compounds with PRMT1 inh | recombinant His-PRMT1, activity-based probe fluorescence polarization | inhibition, % at 2.79 µM | 3,300 tested, 42% active | AID 687036;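 active = mean inhibition across replicates above the hit cutoff derived for the earlier primary screen, cut at about 22% in these data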
mABHD4 conf – ABHD4 (mouse) inhibition, FP confirmation; AID 720658; purified mABHD4, FP-Rh probe fluorescence polarization; 1,800 tested, 55% active; inhibition, % at 8.92 µM; shares compounds with mABHD4 FP;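 active = mean inhibition across replicates above the hit cutoff set in the primary screen, cut at about 30% in these data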;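 note: 0% = wild-type ABHD4 with DMSO and 100% = catalytically dead S159A mutant with DMSO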
SIAE confirm – human SIAE inhibition, confirmation. shares compounds with SIAE primary. SIAE FP-Rh activity-based probe, fluorescence polarization. inhibition, % at 9.66 µM. 2,300 tested, 13% active. AID 1117263;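 active = mean inhibition of the replicates above the hit cutoff set in the primary screen, cut at about 17% in these data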;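 note: 0% = SIAE with DMSO and probe and 100% = probe without SIAE; inhibitors lower polarization as more probe stays unbound to SIAE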
Active calls of the source: *; . = no result shown; + = active, no number. Only some compounds are listed: those with a hit (about 2.6% of all), similar ones and a draw of the others. Cut-off read from the data, not from the text of the source, unless noted: active = inhibition above about 19%; inactive = the rest.

SMILES | mABHD4 FP | SIAE primary | TCR CD3 inh | PRMT1 inh | HTRA1 inh | HTRA1 inh conf | mABHD4 conf | SIAE confirm | others
COc1ccc2ccccc2c1C(O)c1nccn1C (stereo not given) | 40.4* | 57.0* | 78.8* | 85.3* | 39.0* | 25.2 | 87.8* | 42.8* | BSA TAMRA ctr=6.3;TCR-CD3 conf=3.0
COc1cnn(-c2ccccc2)c(=O)c1SCc1ccc(Cl)cc1Cl | -11.0 | -3.1 | 2.4 | 17.2 | -19.1 | . | . | .
CC(C)C[C@H]1COc2cc(Br)ccc2S(=O)(=O)N1Cc1cn(Cc2ccc(Br)cc2)nn1 | 4.3 | -0.5 | . | -2.9 | . | . | . | .
CCCN(CCC)Cc1c(C(=O)N/N=C/c2ccoc2)nnn1-c1nonc1N | -4.0 | 1.9 | -6.9 | -1.1 | -24.7 | . | . | .
NC(=O)NC(=O)CSc1ccccc1 | 1.2 | -6.2 | 3.9 | -0.8 | -2.6 | . | . | .
C#CCn1cc(/C=N/Nc2nc3ccccc3[nH]2)c2ccccc21 | 24.1 | 55.4* | -5.0 | -2.6 | 43.0* | 45.0* | . | 61.3*
CC(C)c1cc(C(C)C)c(S(=O)(=O)N2CCC(C(=O)NCC3COCCO3)CC2)c(C(C)C)c1 (stereo not given) | -6.1 | -0.7 | . | 1.1 | . | . | . | .
COc1cccc2c1C(=O)c1c(O)c3c(c(O)c1C2=O)CC(O)(C(C)=O)CC3OC1CC(N(C)C)C(O)C(C)O1 (stereo not given) | 71.9* | 63.8* | 156.5* | 193.2* | 68.5* | 68.3* | 60.5* | 54.4* | BSA TAMRA ctr=176.0*;TCR-CD3 conf=144.8*;PRMT1 inh conf=154.1*
COC1=C[C@H](C(=O)NCc2ccccc2)[C@H](C)[C@@H](c2ccccc2)CC1=O | 0.1 | -1.1 | . | 0.8 | . | . | . | .
COc1ccc2c(c1)cc(C(=O)N/N=C/c1c(O)c(C(=O)O)cc3ccccc13)n2C | 18.6 | 39.3* | 36.6* | 2.3 | 54.6* | 38.9* | . | 5.6 | BSA TAMRA ctr=-17.4;TCR-CD3 conf=44.9*
CNc1ccc(Br)cc(C(=O)/C=C/c2ccc(OC)cc2OC)c1=O | 36.3* | 21.3* | 19.5* | 13.5 | 50.2* | 16.5 | 30.1* | 6.7 | BSA TAMRA ctr=-5.0;TCR-CD3 conf=7.6
Nc1ccc(Nc2nc3ccccc3[nH]2)cc1 | 31.1* | 57.2* | -17.1 | 5.8 | 57.7* | 65.8* | 59.1* | 57.6*
CCOc1cccc(C2C(C(=O)c3ccc(C)o3)=C(O)C(=O)N2Cc2ccncc2)c1 (stereo not given) | 8.2 | -1.3 | -1.1 | 1.7 | 0.7 | . | . | .
Cn1c(=O)c(NCCO)c2c3c(cccc31)C(=O)c1ccccc1-2 | 93.2* | 57.8* | 71.3* | 184.3* | 60.2* | 71.9* | 85.0* | 117.2* | BSA TAMRA ctr=116.6*;TCR-CD3 conf=79.5*;PRMT1 inh conf=184.2*
Cn1c(O)c(/C=N/NC(=O)c2cc3ccccc3cc2O)c2ccccc21 | 39.8* | 22.8* | 50.0* | 3.2 | 54.4* | 54.7* | 44.3* | 9.8 | BSA TAMRA ctr=-12.9;TCR-CD3 conf=53.3*
O=C(C1=C(O)C(=O)N(CCc2ccccc2)C1c1cccnc1)c1ccco1 (stereo not given) | 2.5 | 6.2 | -1.8 | 3.3 | 0.9 | . | . | .
COCCCOc1ccnc(CS(=O)c2nc3ccccc3[nH]2)c1C (stereo not given) | 1.9 | 8.0 | 3.1 | 10.8 | 6.7 | . | . | .
CC(C)CNC(=O)OCc1cn(Cc2ccccc2Cl)nn1 | -0.9 | 9.3 | . | -2.2 | . | . | . | .
Cc1ccc(N(C)c2nc(N)nc(N)c2N=O)cc1 | 84.8* | 52.1* | 197.4* | 173.0* | . | . | . | 95.2* | BSA TAMRA ctr=+;TCR-CD3 conf=198.2*
O=[N+]([O-])c1cc([N+](=O)[O-])c2c(=Nc3ccccc3)n(-c3ccccc3)n(O)c2c1 | 55.5* | 25.0* | 26.4* | 6.8 | 42.2* | 47.9* | 48.0* | 10.9
O=C1CSc2ccc(C(=O)N3CCCC(C(=O)N4CCN(c5ccc(F)cc5)CC4)C3)cc2N1 (stereo not given) | 1.4 | 1.2 | . | 1.1 | . | . | . | .
COc1ccc2[nH]c3c(c2c1)CCNC3c1ccc([N+](=O)[O-])o1 (stereo not given) | -4.4 | 21.4* | 1.3 | 23.1* | 42.6* | 46.6* | . | 21.6*
Fc1cccc(NC(=S)NNc2c3ccccc3nc3ccccc23)c1 | 28.2 | 38.7* | -8.6 | 0.6 | 36.5* | 28.8 | . | 8.5
CN(C(=S)Nc1ccc(Oc2ccccc2)cc1)c1ccc(O)cc1 | 34.8* | 20.8* | 1.7 | 10.6 | 44.5* | -13.3 | 6.0 | -2.5
Cc1ccc(S(=O)(=O)CCC(=O)c2ccc(F)cc2)cc1 | 0.9 | 8.0 | -1.4 | 15.6 | -0.7 | . | . | .
SMILES | mABHD4 FP | SIAE primary | TCR CD3 inh | PRMT1 inh | HTRA1 inh | HTRA1 inh conf | mABHD4 conf | SIAE confirm | others
COC(=O)[C@@]12CCCCC=C1N(CCc1ccc(Cl)cc1)C(=O)[C@H]2CC(=O)NCCC(C)C | -2.8 | -2.1 | . | 3.2 | . | . | . | .
O=S(=O)(Nc1ccc(N=Nc2ccc(O)c3ccccc23)cc1)c1ccccc1 | -2.5 | 35.9* | 1.8 | 5.7 | 44.2* | 30.9 | . | -38.0
COC(=O)C1CN(Cc2ccc(OC)cc2)CCS(=O)(=O)N1Cc1cn(Cc2ccc(OC)cc2)nn1 (stereo not given) | 2.7 | -3.2 | . | 2.3 | . | . | . | .
COc1cccc2c1C(=O)c1c(O)c3c(c(O)c1C2=O)C[C@@](O)(C(=O)CO)C[C@@H]3OC1CC(N)C(O)C(C)O1 (stereo not given in full) | 75.5* | 53.6* | 125.2* | 140.8* | 72.9* | 64.6* | 54.6* | 54.6* | BSA TAMRA ctr=155.7*;TCR-CD3 conf=126.0*
CCCC(=O)NC(c1ccc(OC)c(OC)c1)c1cc(Cl)c2cccnc2c1O (stereo not given) | 7.1 | 19.7* | -2.5 | -1.6 | 46.4* | 66.1* | . | 11.6
Oc1ccc(N=Nc2ccc3c(c2)OCCO3)c2cccnc12 | 18.5 | 20.4* | 4.5 | -4.2 | 50.2* | 69.1* | . | 13.5
O=Nc1c(O)c2ccccc2c2ccccc12 | 50.6* | 29.9* | 0.5 | 1.8 | 61.5* | 78.1* | 57.9* | 24.4*
O=C(NCc1ccco1)C1CCCN(S(=O)(=O)c2ccccc2[N+](=O)[O-])C1 (stereo not given) | 2.0 | -0.9 | . | -2.4 | . | . | . | .
Cn1c(=O)c(NCCc2ccccc2)c2c3c(cccc31)C(=O)c1ccccc1-2 | 198.0* | 169.9* | + | + | 146.1* | 149.2* | + | 159.6* | BSA TAMRA ctr=+;TCR-CD3 conf=+
O=C(NCCc1c[nH]c2ccccc12)OCc1cn(Cc2cccc(F)c2)nn1 | 0.7 | 0.3 | . | 3.9 | . | . | . | .
N#CC1=C(N)Oc2ccc3ccc(O)cc3c2C1c1ccsc1 (stereo not given) | 132.3* | 126.3* | 69.8* | 82.7* | 126.4* | 58.0* | 88.0* | 62.7* | BSA TAMRA ctr=72.4*;TCR-CD3 conf=53.0*;PRMT1 inh conf=16.4
O=C(O)Cn1cc(C(=S)N2CCOCC2)c2ccccc21 | -3.5 | 0.5 | -5.8 | 16.9 | 2.6 | . | . | .
